Experimental data: ChEMBL document CHEMBL4038327, “Inhibitory Kappa B Kinase α (IKKα) Inhibitors That Recapitulate Their Selectivity in Cells against Isoform-Related Biomarkers” (J Med Chem, 2017); call rule not given here

Experiments:
[1] = target: T1, Inhibitor of nuclear factor kappa-B kinase subunit beta (Homo sapiens, UniProt O14920); assay: Inhibition of IKKbeta in human U2OS cells assessed as TNFalpha induced IkBalpha degradation at 100 uM preincubated for 1 hr followed by TNFalpha stimulation for 30 mins by Western blot analysis; type: cell-based; conditions: 0.5 h
T1 sequence (O14920 whole entry): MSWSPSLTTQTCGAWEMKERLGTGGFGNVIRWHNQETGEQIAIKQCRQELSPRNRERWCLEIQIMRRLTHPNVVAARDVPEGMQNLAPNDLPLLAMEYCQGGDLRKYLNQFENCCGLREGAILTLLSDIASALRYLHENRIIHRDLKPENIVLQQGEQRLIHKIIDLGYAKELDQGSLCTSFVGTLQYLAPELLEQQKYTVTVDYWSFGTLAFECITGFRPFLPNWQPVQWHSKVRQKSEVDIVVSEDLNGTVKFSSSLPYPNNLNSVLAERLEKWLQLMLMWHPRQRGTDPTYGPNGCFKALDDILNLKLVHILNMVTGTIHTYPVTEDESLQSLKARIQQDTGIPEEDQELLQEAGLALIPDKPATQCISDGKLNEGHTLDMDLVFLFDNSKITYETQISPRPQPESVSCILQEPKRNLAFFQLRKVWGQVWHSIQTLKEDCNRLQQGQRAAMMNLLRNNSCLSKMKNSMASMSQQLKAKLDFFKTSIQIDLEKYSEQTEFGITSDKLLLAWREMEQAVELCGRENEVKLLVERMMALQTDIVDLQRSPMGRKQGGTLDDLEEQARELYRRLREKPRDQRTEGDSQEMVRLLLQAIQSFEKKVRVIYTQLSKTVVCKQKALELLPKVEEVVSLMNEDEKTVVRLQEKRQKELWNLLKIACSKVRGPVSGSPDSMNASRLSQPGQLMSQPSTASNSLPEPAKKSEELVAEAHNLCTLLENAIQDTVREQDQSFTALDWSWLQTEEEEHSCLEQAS
In short: (§1)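 U2OS cells were grown in McCoy's 5A medium at 37 °C under 5% CO2 and made quiescent by 24 h serum deprivation. They were then pretreated with compound before agonist stimulation in serum-free medium. Phospho-p100, IκBα levels and phospho-p65 (Ser536) were assessed by Western blot.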

[2] = target: Casein kinase I isoform delta (Homo sapiens) (UniProt P48730); assay: Inhibition of recombinant human N-terminal GST-tagged CK1delta (1 to 294 residues) expressed in Escherichia coli at 10 uM relative to control
In short: (§2)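 Outsourced commercial kinase panel run at a single concentration, with duplicate assay points.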

[3] = target: T2, Serine/threonine-protein kinase D1 (Homo sapiens) (UniProt Q15139); assay: Inhibition of N-terminal His6 tagged recombinant human full length PKCmu expressed in Sf21 cells at 10 uM relative to control; in short: as §2
T2 sequence (whole entry): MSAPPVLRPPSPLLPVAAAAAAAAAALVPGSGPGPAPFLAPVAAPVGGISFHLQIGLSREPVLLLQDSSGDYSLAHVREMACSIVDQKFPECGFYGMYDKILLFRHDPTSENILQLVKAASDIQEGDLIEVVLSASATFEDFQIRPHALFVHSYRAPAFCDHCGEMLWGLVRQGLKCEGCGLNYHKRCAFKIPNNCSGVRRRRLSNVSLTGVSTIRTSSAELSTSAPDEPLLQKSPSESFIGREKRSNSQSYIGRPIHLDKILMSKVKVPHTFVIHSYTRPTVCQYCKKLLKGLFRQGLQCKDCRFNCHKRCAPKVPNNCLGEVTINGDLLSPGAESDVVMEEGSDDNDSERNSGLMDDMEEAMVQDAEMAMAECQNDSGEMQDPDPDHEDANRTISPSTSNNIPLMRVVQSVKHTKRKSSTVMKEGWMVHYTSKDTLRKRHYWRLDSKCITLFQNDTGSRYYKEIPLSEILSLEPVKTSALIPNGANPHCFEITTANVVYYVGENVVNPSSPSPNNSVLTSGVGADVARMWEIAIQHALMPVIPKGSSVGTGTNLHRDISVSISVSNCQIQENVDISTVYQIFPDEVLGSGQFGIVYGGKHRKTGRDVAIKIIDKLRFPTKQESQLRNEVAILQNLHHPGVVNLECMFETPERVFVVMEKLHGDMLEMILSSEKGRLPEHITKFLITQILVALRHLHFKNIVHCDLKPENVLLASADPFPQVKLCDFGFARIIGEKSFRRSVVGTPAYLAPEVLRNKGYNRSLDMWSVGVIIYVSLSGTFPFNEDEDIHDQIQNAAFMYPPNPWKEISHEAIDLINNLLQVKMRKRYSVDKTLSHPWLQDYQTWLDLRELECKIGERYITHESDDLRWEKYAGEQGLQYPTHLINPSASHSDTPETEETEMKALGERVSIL

[4] = target: Serine/threonine-protein kinase Chk2 (Homo sapiens) (UniProt O96017); assay: Inhibition of N-terminal GST and C-terminal His6 tagged recombinant human CHK2 expressed in Escherichia coli cells at 10 uM relative to control; in short: as §2
[5] = target: T3, Inhibitor of nuclear factor kappa-B kinase subunit alpha (Homo sapiens, UniProt O15111); assay: Inhibition of recombinant human N-terminal GST-tagged IKKalpha (1 to 745 residues) expressed in baculovirus expression system using biotinylated IkBalpha as substrate after 60 mins by DELFIA
T3 sequence (O15111 whole entry): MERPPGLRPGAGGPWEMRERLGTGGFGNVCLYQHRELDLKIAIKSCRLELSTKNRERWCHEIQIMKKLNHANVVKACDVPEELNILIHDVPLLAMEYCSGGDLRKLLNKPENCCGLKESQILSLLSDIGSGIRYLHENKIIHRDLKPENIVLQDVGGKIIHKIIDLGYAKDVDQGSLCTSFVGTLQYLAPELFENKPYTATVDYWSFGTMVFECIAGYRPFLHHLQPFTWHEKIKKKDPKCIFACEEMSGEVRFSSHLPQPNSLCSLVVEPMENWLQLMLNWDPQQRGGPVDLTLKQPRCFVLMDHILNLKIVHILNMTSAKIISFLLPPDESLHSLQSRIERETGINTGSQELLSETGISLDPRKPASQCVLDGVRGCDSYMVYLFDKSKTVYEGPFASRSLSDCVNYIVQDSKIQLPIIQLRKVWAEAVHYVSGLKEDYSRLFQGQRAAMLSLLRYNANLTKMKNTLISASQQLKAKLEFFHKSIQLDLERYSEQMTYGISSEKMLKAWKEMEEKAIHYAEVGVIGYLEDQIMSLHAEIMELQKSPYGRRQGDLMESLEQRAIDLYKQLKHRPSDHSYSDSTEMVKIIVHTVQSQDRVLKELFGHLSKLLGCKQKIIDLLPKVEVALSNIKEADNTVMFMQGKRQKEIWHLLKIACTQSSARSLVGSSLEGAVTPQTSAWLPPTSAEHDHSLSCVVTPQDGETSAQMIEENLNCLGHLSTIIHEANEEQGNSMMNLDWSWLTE

[6] = target: T4, Inhibitor of nuclear factor kappa-B kinase subunit alpha (Homo sapiens) (UniProt O15111); assay: (§3) Inhibition of IKKalpha in human U2OS cells assessed as decrease in FCS induced p100 phosphorylation at ser866/870 residues preincubated for 1 hr followed by FCS stimulation for 4 hrs by Western blot analysis; type: cell-based; in short: as §1
T4 sequence (whole entry): T3 sequence (O15111 whole entry)

[7] = target: T3, Inhibitor of nuclear factor kappa-B kinase subunit alpha; assay: as §3; type: cell-based; in short: as §1

Chain of Casein kinase I isoform delta (Homo sapiens) (P48730 whole entry, looked up, the tested form may be a part, canonical isoform): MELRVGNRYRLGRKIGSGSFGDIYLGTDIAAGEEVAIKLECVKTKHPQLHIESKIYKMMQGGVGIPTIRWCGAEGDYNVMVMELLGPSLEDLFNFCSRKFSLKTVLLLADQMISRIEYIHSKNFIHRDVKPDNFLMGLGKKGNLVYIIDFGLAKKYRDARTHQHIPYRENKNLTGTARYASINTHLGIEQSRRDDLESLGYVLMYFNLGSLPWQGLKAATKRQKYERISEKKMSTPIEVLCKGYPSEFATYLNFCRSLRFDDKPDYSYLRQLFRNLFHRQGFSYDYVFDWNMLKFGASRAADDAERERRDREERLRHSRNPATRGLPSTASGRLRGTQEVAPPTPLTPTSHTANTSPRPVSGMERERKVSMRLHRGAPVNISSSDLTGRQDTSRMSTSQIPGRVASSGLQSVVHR
Chain of Serine/threonine-protein kinase Chk2 (Homo sapiens) (O96017 whole entry, the tested form may be a part): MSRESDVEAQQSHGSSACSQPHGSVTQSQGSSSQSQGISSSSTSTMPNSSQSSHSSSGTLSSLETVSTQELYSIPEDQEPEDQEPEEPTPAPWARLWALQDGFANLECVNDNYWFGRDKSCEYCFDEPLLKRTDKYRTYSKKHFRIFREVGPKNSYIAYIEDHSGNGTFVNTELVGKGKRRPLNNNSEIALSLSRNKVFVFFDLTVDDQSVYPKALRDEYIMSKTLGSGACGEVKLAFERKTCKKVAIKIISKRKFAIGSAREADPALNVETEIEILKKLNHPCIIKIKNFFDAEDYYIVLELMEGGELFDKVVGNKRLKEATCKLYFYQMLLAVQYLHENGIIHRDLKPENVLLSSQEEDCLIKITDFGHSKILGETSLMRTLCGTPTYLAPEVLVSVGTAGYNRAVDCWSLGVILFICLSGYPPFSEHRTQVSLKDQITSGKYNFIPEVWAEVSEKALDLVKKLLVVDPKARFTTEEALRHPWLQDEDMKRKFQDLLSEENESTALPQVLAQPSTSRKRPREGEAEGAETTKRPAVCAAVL

inhibition (INH) [1]: Active | inhibition [2]: > 80% | inhibition [3]: > 80% | inhibition [4]: > 80% | Ki [5]: 0.08 µM | inhibition [6]: Dose-dependent effect | IC50 [7]: 5.8 to 8.8 µM
Compound: N#Cc1c[nH]c2nc(N)nc(-c3ccc(S(N)(=O)=O)cc3)c12
